The list is not random: actives were taken first. Their share in the collection is about 1.5%.
TPT1 inhibitor: C. albicans TPT1 enzyme inhibition | recombinant caTPT1, FP RNA substrate dephosphorylation | inhibition, % at 5 µM | 300,000 tested, 0.81% active;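 active = inhibition above the mean of all tested compounds plus 3 SD, set per screening campaign, cut at about 24% in these data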;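 note: plate controls were DMSO alone for no effect and ferristatin control at 100 nM for full effect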
Rpn11 block: blocks the human proteasome subunit Rpn11 | O00487 | human 26S proteasome, Ub4-pepOG fluorescence polarization; 20S core pre-blocked with epoxomicin | inhibition, % at 20 µM | 360,000 tested, 0.59% active | AID 588493;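 active = inhibition at 20 µM, scaled to each plate's controls, above about 33%, limit read from the data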
CSN deneddyl inh: CSN deneddylation inhibition | 360,000 tested, 0.38% active | Q92905 | Purified CSN, SCF-Nedd8-OG deneddylation, fluorescence polarization | inhibition, % at 12.5 µM | AID 651999;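 active = pattern-corrected inhibition above about 35%, with an unprinted fluorescence ratio check between 0.5 and 1.5, limit read from the data, passing the limit was not always enough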;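 note: 0% = enzyme with substrate and 100% = substrate without enzyme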
Target sequence (Q92905 whole entry, looked up, one chain of several): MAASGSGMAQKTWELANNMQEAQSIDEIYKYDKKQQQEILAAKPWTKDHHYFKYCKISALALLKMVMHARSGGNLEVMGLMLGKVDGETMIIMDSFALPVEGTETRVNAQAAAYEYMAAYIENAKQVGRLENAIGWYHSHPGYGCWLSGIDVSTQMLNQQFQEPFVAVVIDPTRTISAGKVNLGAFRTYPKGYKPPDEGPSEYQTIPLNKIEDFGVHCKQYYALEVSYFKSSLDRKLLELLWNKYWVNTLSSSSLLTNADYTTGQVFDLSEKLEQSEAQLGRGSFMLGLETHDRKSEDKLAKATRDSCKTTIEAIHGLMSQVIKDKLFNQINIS
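Material: purified human Csn5 enzyme expressed in HEK293T cells / Medium: Tris buffer pH 7.5, NaCl, DTT, Tween-20, trehalose, ovalbumin / Compound dosing: 12.5 µM single point / Schedule: 90 min incubation of compound, enzyme and substrate at room temperature / Signal: fluorescence polarization of the substrate / Control set: no-enzyme wells high, enzyme-with-substrate wells low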
HNF4A DNA FP: change in binding of human HNF4 alpha to DNA. HNF4a-FITC DNA binding, fluorescence polarization, 1 h. 360,000 tested, 0.3% active. AID 1224865. P41235. activity change, % at 10 µM; in the data active = activity change above about 30%, passing the limit was not always enough
TPT1 inh confirm: TPT1 (C. albicans) inhibition, confirmation; 2,400 tested, 74% active; inhibition, % at 5 µM; shares compounds with TPT1 inhibitor; recombinant caTPT1, fluorescence polarization, RNase T1 coupled;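 active = inhibition above the primary screen limit, the mean inhibition of all tested compounds plus 3 SD, cut at about 25% in these data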
RNase T1 inh: counter-screen for TPT1 inhibitors: inhibitors of Aspergillus oryzae RNase T1 | shares compounds with TPT1 inhibitor | RNase T1 cleavage, fluorescence polarization, 1536-well | inhibition, % at 5 µM | 2,400 tested, 83% active | AID 2153;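 active = inhibition above the solvent-only control well mean plus 3 SD, limit set per screening run, cut at about 23% in these data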;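 note: plate controls were DMSO wells with enzyme for no effect and wells without RNase T1 for full effect; inhibitors block cleavage so intact labeled substrate keeps polarization high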
Target sequence (P00651 whole entry, looked up): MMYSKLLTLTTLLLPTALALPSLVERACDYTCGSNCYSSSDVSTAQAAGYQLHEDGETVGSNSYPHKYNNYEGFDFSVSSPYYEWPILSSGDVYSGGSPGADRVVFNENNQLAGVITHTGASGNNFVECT
Rpn11 inh conf: confirmation of human proteasome Rpn11 inhibitors; shares compounds with Rpn11 block; purified human 26S proteasome, Ub4-pepOG fluorescence polarization; proteasome pretreated with epoxomicin; 1,900 tested, 29% active; inhibition, % at 20 µM
MMP-2 inh: MMP-2 (human) inhibition counter-screen. shares compounds with Rpn11 block. recombinant MMP-2, FRET peptide cleavage fluorescence. inhibition, % at 20 µM. 1,900 tested, 4% active. AID 602330;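 note: human MMP-2 activated beforehand with APMA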
Thrombin FP: counter-screen for RPN11 inhibitors: inhibition of bovine thrombin; shares compounds with Rpn11 block; bovine thrombin cleavage of Ub4-pepOG, fluorescence polarization; inhibition, % at 20 µM; 1,900 tested, 13% active; AID 602333;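 active = mean inhibition at least 40% at 20 µM, or signal 3 deviations below plate average, so some actives read negative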;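 note: plate controls were thrombin with DMSO for no effect and buffer wells lacking thrombin for full effect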
An asterisk follows results filed as active; . = no result shown. Cut-off read from the data, not from the text of the source, unless noted: active = inhibition above about 40%; inactive = the rest.

SMILES	TPT1 inhibitor	Rpn11 block	CSN deneddyl inh	HNF4A DNA FP	TPT1 inh confirm	RNase T1 inh	Rpn11 inh conf	MMP-2 inh	Thrombin FP
CCOC(=O)N1CCN(C(=O)COc2cc(=O)n(CC)c3ccccc23)CC1	5	-4	1	0	.	.	.	.	.
C[C@H](NC(=O)c1ncn2c1C(=O)NC[C@@H]2C)c1ccccc1	.	-2	-5	5	.	.	.	.	.
Cc1cc(O)c2c(c1)C(=O)c1cc(O)cc(O)c1C2=O	27*	8	7	14	44*	61*	.	.	.
COC(=O)[C@H]1[C@H]2C[C@@H]3c4[nH]c5cc(OC)ccc5c4CCN3C[C@H]2C[C@@H](OC(=O)/C=C/c2cc(OC)c(OC)c(OC)c2)[C@@H]1OC	38*	28	0	23	36*	48*	.	.	.
COc1cc(/C=N/Nc2snc(SC)c2C#N)ccc1O	1	-3	-1	0	.	.	.	.	.
COc1cc(C2(C)SCCCS2)cc(OC)c1OC	.	.	-3	0	.	.	.	.	.
O=C1NC(=S)NC1=Cc1ccc(O)cc1	.	23	7	12	.	.	.	.	.
Cc1cc(NC2C3CC4CC(C3)CC2C4)n2ncnc2n1 (centres undefined)	101*	-11	5	0	1	2	.	.	.
O=C1N/C(=C/c2ccc(N3CCOCC3)o2)C(=O)N1c1ccccc1	70*	59*	-1	112	150*	148*	166*	20	166*
CCN1CCN(c2ccc(S(=O)(=O)N3CCCCC3)cc2NC(=O)c2cc3ccccc3o2)CC1	-2	4	3	2	.	.	.	.	.
CN(C(=O)CSc1nnc(Cc2cccs2)n1C1CC1)C1CCS(=O)(=O)C1 (centres undefined)	.	-7	2	-1	.	.	.	.	.
CCCCCCN1C=CC=C/C1=C\C=C(C#N)C#N	61*	62*	8	22	73*	84*	4	-5	11
Cc1ccccc1N=Cc1cc2c(cc1O)OC(N)=C(C#N)C2c1ccccc1 (centres undefined)	53*	66*	13	35	73*	82*	96*	5	93*
COc1ccc(C)cc1Nc1n[n+](-c2ccccc2)c(-c2ccc(N(C)C)cc2)s1	51*	60*	15	68*	90*	99*	75*	3	127*
CCCOc1ccc(NC(=O)C2CC(=O)N/C(=N/N=C(C)/C=C/c3ccc(N(C)C)cc3)S2)cc1 (centres undefined)	15	.	3	10	.	.	.	.	.
CCOP(=O)(OCC)c1nc(-c2ccc(Br)cc2)oc1N1CCCCC1	-1	-1	1	-1	.	.	.	.	.
CCOC(=O)c1c(CC(C)C)csc1/N=C/C1C(=O)CC(C)(C)CC1=O	61*	48*	36*	-3	12	15	8	10	-9
CCOc1ccc(/C=C2\SC(=S)N(Nc3ccccc3)C2=O)cc1OC	9	-1	7	2	.	.	.	.	.
COC(=O)c1c(SCC(=O)NC2CCCCC2)[nH]c2ccccc2c1=O	25*	91*	21	16	19	30*	9	-35	6
O=C(CCN1C(=O)/C(=C/c2cccc(Br)c2)SC1=S)NNC(=O)c1cccnc1	1	0	0	2	.	.	.	.	.
COCCCn1c(O)c(/C=C2\N=C(C#N)C(=Nc3ccc(C)cc3)O2)sc1=S	79*	.	20	110	80*	85*	.	.	.
c1cncc(CNCc2ccco2)c1	.	26	-5	-19	.	.	.	.	.
CC(=O)c1ccc(NC(=O)CSc2nnc(-c3ccco3)c(-c3ccco3)n2)cc1	-6	-7	42	-30	.	.	.	.	.
Cc1[nH]c2ccc(C(=O)O)cc2c1C	3	5	-1	6	.	.	.	.	.
CC1=C(C(=O)N(C)C)CC(CC(=O)NCc2ccco2)C(=O)N1Cc1ccccc1 (centres undefined)	.	-5	2	-3	.	.	.	.	.
SMILES	TPT1 inhibitor	Rpn11 block	CSN deneddyl inh	HNF4A DNA FP	TPT1 inh confirm	RNase T1 inh	Rpn11 inh conf	MMP-2 inh	Thrombin FP
COc1ccc(N=NC2=C(O)CC(C)(C)CC2=O)c(OC)c1	60*	94*	31	51*	61*	75*	88*	-8	69*
CNC(=O)c1c(NC(=O)c2ccc(S(=O)(=O)N3CCCCC3)cc2)sc2c1CCN(C(C)C)C2	29*	36	11	14	30*	39*	.	.	.
C[C@@H]1CCCCO[C@H](CN(C)C(=O)C2CCCCC2)[C@@H](C)CN([C@H](C)CO)C(=O)c2cc(N(C)C)ccc2O1	.	-2	0	2	.	.	.	.	.
O=[N+]([O-])c1ccc(N/N=C/c2ccccc2)c(F)c1	27*	16	3	12	44*	54*	.	.	.
CCCCN1C(=O)C2(NNc3ccccc3O2)c2ccccc21 (centres undefined)	91*	.	7	69*	94*	102*	.	.	.
COc1cc(/C=C/C(=O)c2c(O)cc(C)oc2=O)cc(OC)c1O	37*	-13	4	0	8	17	.	.	.
CN1CCc2c(sc3c2C(=O)NC(c2cn(Cc4ccccc4)c4ccccc24)N3)C1 (centres undefined)	67*	57*	26	52*	75*	85*	59*	8	41*
Cn1c(-c2c(N)n(CCc3ccccc3)c3nc4ccccc4nc23)nc2ccccc21	38*	46*	4	22	48*	60*	38	-2	29
O=C1OC2(CCCCC2)OC(=O)C1=CNc1ccc2c(c1)OCO2	-4	7	7	2	.	.	.	.	.
O=C(O)c1cc(-c2ccco2)nn1-c1cccc(Cl)c1	29*	42*	26	-41	25*	32*	19	15	6
CN(CCCn1ccc(NC(=O)OCc2ccccc2)nc1=O)Cc1ccco1	.	-5	-5	-4	.	.	.	.	.
N#Cc1c(-c2cccs2)nc(SCC(=O)c2cccs2)[nH]c1=O	40*	47*	17	15	23	30*	68*	4	44*
CN(C)CCCn1c(N)c(S(=O)(=O)c2ccccc2)c2nc3ccccc3nc21	-4	-38	-3	-21	.	.	.	.	.

Screening data (PubChem BioAssay)
